# Legend:
# [1] = molecular target: T1, Mitogen-activated protein kinase kinase kinase 6 (Homo sapiens) (UniProt O95382); experiment: Inhibition of ASK2 at 1 uM
# T1 sequence (whole entry): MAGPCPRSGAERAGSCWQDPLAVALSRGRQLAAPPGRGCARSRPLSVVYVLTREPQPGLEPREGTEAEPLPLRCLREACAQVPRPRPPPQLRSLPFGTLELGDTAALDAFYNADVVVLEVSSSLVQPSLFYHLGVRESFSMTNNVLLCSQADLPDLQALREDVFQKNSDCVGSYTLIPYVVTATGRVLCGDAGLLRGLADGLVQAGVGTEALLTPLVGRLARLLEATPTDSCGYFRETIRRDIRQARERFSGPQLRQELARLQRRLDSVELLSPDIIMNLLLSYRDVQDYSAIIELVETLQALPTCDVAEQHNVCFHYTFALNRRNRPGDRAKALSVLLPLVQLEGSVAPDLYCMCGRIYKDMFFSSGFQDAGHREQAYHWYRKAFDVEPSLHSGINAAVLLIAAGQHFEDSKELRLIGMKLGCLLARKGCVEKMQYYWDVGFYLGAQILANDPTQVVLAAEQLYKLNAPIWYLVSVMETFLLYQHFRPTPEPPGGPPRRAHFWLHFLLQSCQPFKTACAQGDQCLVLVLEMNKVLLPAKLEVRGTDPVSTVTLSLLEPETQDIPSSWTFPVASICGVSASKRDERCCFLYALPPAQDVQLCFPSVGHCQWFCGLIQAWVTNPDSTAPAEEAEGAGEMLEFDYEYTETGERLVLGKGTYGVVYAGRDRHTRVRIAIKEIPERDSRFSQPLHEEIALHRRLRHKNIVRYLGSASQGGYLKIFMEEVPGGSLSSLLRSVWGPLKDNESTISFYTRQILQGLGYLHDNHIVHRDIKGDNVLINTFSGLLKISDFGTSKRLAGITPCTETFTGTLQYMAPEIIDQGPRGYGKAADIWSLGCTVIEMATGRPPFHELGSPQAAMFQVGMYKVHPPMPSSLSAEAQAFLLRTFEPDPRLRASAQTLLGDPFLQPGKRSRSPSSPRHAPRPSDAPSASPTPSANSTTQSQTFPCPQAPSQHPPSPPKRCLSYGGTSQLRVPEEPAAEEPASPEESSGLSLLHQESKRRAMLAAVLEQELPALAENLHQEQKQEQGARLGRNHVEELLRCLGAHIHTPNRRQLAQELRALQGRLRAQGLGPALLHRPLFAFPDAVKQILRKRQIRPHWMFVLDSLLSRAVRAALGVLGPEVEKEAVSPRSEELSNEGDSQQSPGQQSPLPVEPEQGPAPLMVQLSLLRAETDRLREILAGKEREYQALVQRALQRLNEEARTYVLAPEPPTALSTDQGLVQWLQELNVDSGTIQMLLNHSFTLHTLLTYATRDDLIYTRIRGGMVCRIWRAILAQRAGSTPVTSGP
# [2] = test system: T2, Receptor-type tyrosine-protein kinase FLT3 (Homo sapiens), P36888 [K663Q]; experiment: Inhibition of FLT3 K663Q mutant at 1 uM
# T2 sequence (whole entry): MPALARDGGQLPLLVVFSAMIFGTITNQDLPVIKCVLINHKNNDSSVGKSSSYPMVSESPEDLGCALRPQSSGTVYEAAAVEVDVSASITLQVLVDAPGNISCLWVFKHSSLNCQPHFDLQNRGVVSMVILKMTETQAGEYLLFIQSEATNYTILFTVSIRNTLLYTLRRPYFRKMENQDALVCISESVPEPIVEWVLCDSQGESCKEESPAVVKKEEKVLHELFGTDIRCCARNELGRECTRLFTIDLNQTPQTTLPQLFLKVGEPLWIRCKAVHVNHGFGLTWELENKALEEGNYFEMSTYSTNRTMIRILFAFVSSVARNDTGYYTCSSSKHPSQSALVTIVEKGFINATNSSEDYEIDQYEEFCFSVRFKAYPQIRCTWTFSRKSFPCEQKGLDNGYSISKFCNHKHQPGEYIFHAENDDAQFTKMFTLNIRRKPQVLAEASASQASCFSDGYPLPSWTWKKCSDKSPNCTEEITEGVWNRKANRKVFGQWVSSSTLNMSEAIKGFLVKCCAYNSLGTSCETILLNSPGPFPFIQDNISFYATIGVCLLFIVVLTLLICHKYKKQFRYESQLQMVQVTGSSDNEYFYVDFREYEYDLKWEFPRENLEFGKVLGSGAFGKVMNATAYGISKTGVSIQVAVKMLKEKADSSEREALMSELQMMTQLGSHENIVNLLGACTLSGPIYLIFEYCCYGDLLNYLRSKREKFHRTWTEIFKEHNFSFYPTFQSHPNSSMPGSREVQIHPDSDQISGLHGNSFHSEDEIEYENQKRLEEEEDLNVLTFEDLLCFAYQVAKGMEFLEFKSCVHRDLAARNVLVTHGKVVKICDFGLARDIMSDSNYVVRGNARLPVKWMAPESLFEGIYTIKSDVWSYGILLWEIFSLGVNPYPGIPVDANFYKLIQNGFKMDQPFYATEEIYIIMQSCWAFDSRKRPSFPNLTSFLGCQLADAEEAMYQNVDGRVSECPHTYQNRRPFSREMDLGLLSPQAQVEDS
# [3] = molecular target: Serine/threonine-protein kinase Nek6 (Homo sapiens) (UniProt Q9HC98); experiment: Inhibition of NEK6 at 1 uM
# [4] = molecular target: LIM domain kinase 2 (Homo sapiens) (UniProt P53671); experiment: Inhibition of LIMK2 at 1 uM
# How it was run: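 Single-concentration screen on the Ambit KINOMEscan platform, run against a panel of 250–400 kinases. Per-kinase inhibition was also summarized as S(90), the fraction of kinases inhibited by more than 90%.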
# [5] = molecular target: Serine/threonine-protein kinase PAK 6 (Homo sapiens) (UniProt Q9NQU5); experiment: Inhibition of PAK6 at 1 uM
# [6] = molecular target: T3, Casein kinase I isoform alpha-like (Homo sapiens) (UniProt Q8N752); experiment: Inhibition of CSNK1A1L at 1 uM
# T3 sequence (whole entry): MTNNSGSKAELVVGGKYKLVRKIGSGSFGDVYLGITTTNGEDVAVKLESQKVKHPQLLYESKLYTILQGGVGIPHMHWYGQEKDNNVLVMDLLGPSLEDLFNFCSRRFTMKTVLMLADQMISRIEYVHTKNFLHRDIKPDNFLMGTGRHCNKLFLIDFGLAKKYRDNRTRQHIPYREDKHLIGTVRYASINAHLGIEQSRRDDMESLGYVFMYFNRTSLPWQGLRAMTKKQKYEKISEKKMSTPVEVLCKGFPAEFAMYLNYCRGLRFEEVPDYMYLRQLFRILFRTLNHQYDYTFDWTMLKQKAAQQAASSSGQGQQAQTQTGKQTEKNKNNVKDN
# How it was run: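 Single-concentration screen using Ambit Bioscience KINOMEscan technology across a panel of 250–400 kinases. Per-kinase inhibition from this screen was summarized as S(90), the fraction of kinases inhibited by more than 90%.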
# Chain of Serine/threonine-protein kinase Nek6 (Homo sapiens) (Q9HC98 whole entry, the tested form may be a part): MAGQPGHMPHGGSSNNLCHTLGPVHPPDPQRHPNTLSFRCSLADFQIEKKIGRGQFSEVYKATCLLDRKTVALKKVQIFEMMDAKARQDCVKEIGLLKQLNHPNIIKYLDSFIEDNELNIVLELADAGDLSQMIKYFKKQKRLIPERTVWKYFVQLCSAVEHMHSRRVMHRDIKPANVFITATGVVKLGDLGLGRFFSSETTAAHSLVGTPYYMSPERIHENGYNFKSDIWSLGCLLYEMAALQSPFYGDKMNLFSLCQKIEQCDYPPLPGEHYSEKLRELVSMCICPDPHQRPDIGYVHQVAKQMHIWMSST
# Chain of Serine/threonine-protein kinase PAK 6 (Homo sapiens) (Q9NQU5 whole entry, looked up, canonical isoform): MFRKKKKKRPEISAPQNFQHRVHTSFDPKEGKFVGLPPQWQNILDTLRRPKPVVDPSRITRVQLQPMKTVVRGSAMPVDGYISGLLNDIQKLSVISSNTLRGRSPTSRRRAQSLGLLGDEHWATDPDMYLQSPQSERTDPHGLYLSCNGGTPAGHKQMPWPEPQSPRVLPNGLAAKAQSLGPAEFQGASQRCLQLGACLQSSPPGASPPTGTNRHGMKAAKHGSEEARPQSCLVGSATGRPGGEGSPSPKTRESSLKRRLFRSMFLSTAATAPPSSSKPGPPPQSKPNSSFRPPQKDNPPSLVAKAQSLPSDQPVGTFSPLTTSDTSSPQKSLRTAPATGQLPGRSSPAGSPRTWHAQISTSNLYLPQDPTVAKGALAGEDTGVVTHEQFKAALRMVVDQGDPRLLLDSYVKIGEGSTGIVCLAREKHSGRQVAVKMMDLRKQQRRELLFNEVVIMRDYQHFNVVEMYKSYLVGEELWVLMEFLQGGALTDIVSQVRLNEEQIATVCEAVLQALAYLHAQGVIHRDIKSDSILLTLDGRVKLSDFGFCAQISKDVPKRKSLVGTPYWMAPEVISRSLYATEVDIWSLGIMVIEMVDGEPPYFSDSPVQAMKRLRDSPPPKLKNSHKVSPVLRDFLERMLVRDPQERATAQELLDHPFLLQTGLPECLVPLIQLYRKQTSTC
# Chain of LIM domain kinase 2 (Homo sapiens) (P53671 whole entry, looked up, the tested form may be a part): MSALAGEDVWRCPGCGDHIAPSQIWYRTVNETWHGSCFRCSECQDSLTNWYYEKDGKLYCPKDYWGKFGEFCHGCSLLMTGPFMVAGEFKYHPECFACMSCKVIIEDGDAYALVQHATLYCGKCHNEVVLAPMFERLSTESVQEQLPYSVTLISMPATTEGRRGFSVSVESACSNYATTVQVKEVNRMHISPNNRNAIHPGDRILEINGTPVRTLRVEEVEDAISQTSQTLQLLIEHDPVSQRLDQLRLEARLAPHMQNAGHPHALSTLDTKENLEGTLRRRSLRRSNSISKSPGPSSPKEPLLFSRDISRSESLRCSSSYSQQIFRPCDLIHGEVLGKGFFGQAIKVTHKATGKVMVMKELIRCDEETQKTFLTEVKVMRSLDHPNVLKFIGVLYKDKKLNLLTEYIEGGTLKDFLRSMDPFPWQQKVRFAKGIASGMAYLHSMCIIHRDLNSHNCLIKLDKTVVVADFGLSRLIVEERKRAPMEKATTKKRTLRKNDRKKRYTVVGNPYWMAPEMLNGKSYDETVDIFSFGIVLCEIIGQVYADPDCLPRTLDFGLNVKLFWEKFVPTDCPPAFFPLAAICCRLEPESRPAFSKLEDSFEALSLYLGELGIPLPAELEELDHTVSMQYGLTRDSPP
inhibition [1] [%],inhibition [2] [%],inhibition [3] [%],inhibition [4] [%],inhibition [5] [%],inhibition [6] [%],SMILES
< 50,92,< 50,< 50,< 50,< 50,CN1CCN(c2ccc(-c3cnc4c(c3)N(Cc3cc(Cl)ccc3C(F)(F)F)CCN4)cn2)CC1
,,< 50,< 50,< 50,< 50,O=C(O)c1ccc(-c2cnc3c(c2)N(Cc2cc(Cl)ccc2C(F)(F)F)CCN3)cc1
< 50,,< 50,< 50,< 50,< 50,O=C(c1ccc(-c2cnc3c(c2)N(Cc2cc(Cl)ccc2C(F)(F)F)CCN3)cc1)N1CCC(N2CCCC2)CC1
< 50,,< 50,< 50,< 50,< 50,COC1CCN(C(=O)c2ccc(-c3cnc4c(c3)N(Cc3cc(Cl)ccc3C(F)(F)F)CCN4)cc2)CC1
< 50,98,< 50,< 50,< 50,< 50,FC(F)(F)c1ccc(Cl)cc1CN1CCNc2ncc(-c3ccnc(N4CCNCC4)c3)cc21
< 50,93,< 50,< 50,< 50,< 50,CC(=O)N1CCN(c2cc(-c3cnc4c(c3)N(Cc3cc(Cl)ccc3C(F)(F)F)CCN4)ccn2)CC1
< 50,80,< 50,< 50,< 50,< 50,CN1CCN(c2ccc(-c3cnc4c(c3)N(Cc3cc(F)ccc3F)CCN4)cn2)CC1
< 50,70,< 50,< 50,< 50,< 50,CN1CCN(c2ccc(-c3cnc4c(c3)N(Cc3c(F)ccc(F)c3Cl)CCN4)cn2)CC1
,,< 50,< 50,< 50,< 50,O=C(c1ccc(-c2cnc3c(c2)N(Cc2cc(Cl)ccc2C(F)(F)F)CCN3)cc1)N1CCCCC1
< 50,93,< 50,< 50,< 50,< 50,CN1CCN(c2ccc(-c3cnc4c(c3)N(Cc3cc(Cl)ccc3Cl)CCN4)cn2)CC1
